Test results reported in ChEMBL document CHEMBL4689842, “EUbOPEN Chemogenomics Library wave 1” (2021).

Columns and labels:
Type in all cases: toxicity, cell-based
U2OS [1] = assay: Multiplex assay against U2OS; conditions: human
Method in brief: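 With compound added, live cells were imaged on a CQ1 microscope at 37°C and 5% CO2; staining with Hoechst33342, BioTracker Green Microtubule Cytoskeleton Dye, MitoTracker Red and Annexin V Alexa Fluor 680 had been done at seeding. The CellPathfinder machine-learning gating scheme split cells into Hoechst high-intensity objects or normal cells, normal cells into healthy, pyknosed or fragmented nuclei, and pyknosed cells into mitotic or apoptotic. The tubulin, mitochondrial-mass and membrane-permeability phenotypes are per cents of healthy-nucleus cells.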

HEK-293T = assay: Incucyte cell viability with HEK293T; conditions: human, 10 µM, compound concentration 10 uM; further: filed as whole numbers so only -1 and 0 and 1 occur
Fibroblast = assay: Incucyte cell viability with human fibroblast; conditions: 10 µM, compound concentration 10 uM; further: filed as whole numbers so only -1 and 0 and 1 occur
U2OS [2] = assay: Incucyte cell viability with U2OS; conditions: human, 10 µM, compound concentration 10 uM; further: filed as whole numbers so only -1 and 0 and 1 occur
[3] = 12 h, 1 µM, compound concentration 1 uM, replicate 1
[4] = 12 h, 1 µM, compound concentration 1 uM, replicate 2
[5] = 12 h, 10 µM, compound concentration 10 uM, replicate 1
[6] = 12 h, 10 µM, compound concentration 10 uM, replicate 2
[7] = 24 h, 1 µM, compound concentration 1 uM, replicate 1
[8] = 24 h, 1 µM, compound concentration 1 uM, replicate 2
[9] = 24 h, 10 µM, compound concentration 10 uM, replicate 1
[10] = 24 h, 10 µM, compound concentration 10 uM, replicate 2
[11] = 48 h, 1 µM, compound concentration 1 uM, replicate 1
[12] = 48 h, 1 µM, compound concentration 1 uM, replicate 2
[13] = 48 h, 10 µM, compound concentration 10 uM, replicate 1
[14] = 48 h, 10 µM, compound concentration 10 uM, replicate 2
[15] = 0 h, replicate number 1, timepoint 0 hours
[16] = 6 h, replicate number 1, timepoint 6 hours
[17] = 18 h, replicate number 1, timepoint 18 hours
[18] = 24 h, replicate number 1, timepoint 24 hours

In the case of `CCC(=O)O[C@]1(C(=O)SCF)[C@H](C)C[C@H]2[C@@H]3C[C@H](F)C4=CC(=O)C=C[C@]4(C)[C@@]3(F)[C@@H](O)C[C@@]21C` [FLUTICASONE PROPIONATE], the “Population Apoptotic (%)” value (U2OS [1]; [3]) is reported as 35%, the “Population Fragmented Nuclei (%)” value (U2OS [1]; [3]) is reported as 8% and the “Population Healthy Nuclei (%)” value (U2OS [1]; [3]) is reported as 81%. The “Population Hoechst High Intensity Objects (%)” value (U2OS [1]; [3]) was 5%, the “Population Membrane Permeable-Phenotype (%)” value (U2OS [1]; [3]) was 7% and the “Population Mitochondria Different-Phenotype (%)” value (U2OS [1]; [3]) was 7%. For the same compound, the “Population Mitotic Cells (%)” value (U2OS [1]; [3]) was 64%, the “Population Normal (%)” value (U2OS [1]; [3]) was 94% and the “Population Pyknosed Nuclei (%)” value (U2OS [1]; [3]) was 9%. The “Population Tubulin-Different-Phenotype (%)” value (U2OS [1]; [3]) was 10%, the “Total Cell Count” value (U2OS [1]; [3]) was 182 and the “Population Apoptotic (%)” value (U2OS [1]; [4]) was 71%. The “Population Fragmented Nuclei (%)” value (U2OS [1]; [4]) was 4%, the “Population Healthy Nuclei (%)” value (U2OS [1]; [4]) was 78% and the “Population Hoechst High Intensity Objects (%)” value (U2OS [1]; [4]) was 12%. For the same compound, the “Population Membrane Permeable-Phenotype (%)” value (U2OS [1]; [4]) was 3%, the “Population Mitochondria Different-Phenotype (%)” value (U2OS [1]; [4]) was 9% and the “Population Mitotic Cells (%)” value (U2OS [1]; [4]) was 28%. The “Population Normal (%)” value (U2OS [1]; [4]) was 87%, the “Population Pyknosed Nuclei (%)” value (U2OS [1]; [4]) was 16% and the “Population Tubulin-Different-Phenotype (%)” value (U2OS [1]; [4]) was 9%. For the same compound, the “Total Cell Count” value (U2OS [1]; [4]) was 68, the “Population Apoptotic (%)” value (U2OS [1]; [5]) was 53% and the “Population Fragmented Nuclei (%)” value (U2OS [1]; [5]) was 14%. For the same compound, the “Population Healthy Nuclei (%)” value (U2OS [1]; [5]) was 72%, the “Population Hoechst High Intensity Objects (%)” value (U2OS [1]; [5]) was 9% and the “Population Membrane Permeable-Phenotype (%)” value (U2OS [1]; [5]) was 22%. The “Population Mitochondria Different-Phenotype (%)” value (U2OS [1]; [5]) was 47%, the “Population Mitotic Cells (%)” value (U2OS [1]; [5]) was 46% and the “Population Normal (%)” value (U2OS [1]; [5]) was 90%. The “Population Pyknosed Nuclei (%)” value (U2OS [1]; [5]) was 13%, the “Population Tubulin-Different-Phenotype (%)” value (U2OS [1]; [5]) was 48% and the “Total Cell Count” value (U2OS [1]; [5]) was 155. For the same compound, the “Population Apoptotic (%)” value (U2OS [1]; [6]) was 28%, the “Population Fragmented Nuclei (%)” value (U2OS [1]; [6]) was 8% and the “Population Healthy Nuclei (%)” value (U2OS [1]; [6]) was 81%. The “Population Hoechst High Intensity Objects (%)” value (U2OS [1]; [6]) was 8%, the “Population Membrane Permeable-Phenotype (%)” value (U2OS [1]; [6]) was 3% and the “Population Mitochondria Different-Phenotype (%)” value (U2OS [1]; [6]) was 37%. For the same compound, the “Population Mitotic Cells (%)” value (U2OS [1]; [6]) was 71%, the “Population Normal (%)” value (U2OS [1]; [6]) was 92% and the “Population Pyknosed Nuclei (%)” value (U2OS [1]; [6]) was 10%. For the same compound, the “Population Tubulin-Different-Phenotype (%)” value (U2OS [1]; [6]) was 35%, the “Total Cell Count” value (U2OS [1]; [6]) was 48 and the “Population Apoptotic (%)” value (U2OS [1]; [7]) was 37%. The “Population Fragmented Nuclei (%)” value (U2OS [1]; [7]) was 4%, the “Population Healthy Nuclei (%)” value (U2OS [1]; [7]) was 86% and the “Population Hoechst High Intensity Objects (%)” value (U2OS [1]; [7]) was 3%. The “Population Membrane Permeable-Phenotype (%)” value (U2OS [1]; [7]) was 6%, the “Population Mitochondria Different-Phenotype (%)” value (U2OS [1]; [7]) was 5% and the “Population Mitotic Cells (%)” value (U2OS [1]; [7]) was 62%. For the same compound, the “Population Normal (%)” value (U2OS [1]; [7]) was 96%, the “Population Pyknosed Nuclei (%)” value (U2OS [1]; [7]) was 8% and the “Population Tubulin-Different-Phenotype (%)” value (U2OS [1]; [7]) was 6%. The “Total Cell Count” value (U2OS [1]; [7]) was 230, the “Population Apoptotic (%)” value (U2OS [1]; [8]) was 16% and the “Population Fragmented Nuclei (%)” value (U2OS [1]; [8]) was 3%. For the same compound, the “Population Healthy Nuclei (%)” value (U2OS [1]; [8]) was 84%, the “Population Hoechst High Intensity Objects (%)” value (U2OS [1]; [8]) was 11% and the “Population Membrane Permeable-Phenotype (%)” value (U2OS [1]; [8]) was 11%. For the same compound, the “Population Mitochondria Different-Phenotype (%)” value (U2OS [1]; [8]) was 11%, the “Population Mitotic Cells (%)” value (U2OS [1]; [8]) was 83% and the “Population Normal (%)” value (U2OS [1]; [8]) was 88%. The “Population Pyknosed Nuclei (%)” value (U2OS [1]; [8]) was 11%, the “Population Tubulin-Different-Phenotype (%)” value (U2OS [1]; [8]) was 20% and the “Total Cell Count” value (U2OS [1]; [8]) was 78. For the same compound, the “Population Apoptotic (%)” value (U2OS [1]; [9]) was 53%, the “Population Fragmented Nuclei (%)” value (U2OS [1]; [9]) was 17% and the “Population Healthy Nuclei (%)” value (U2OS [1]; [9]) was 61%. For the same compound, the “Population Hoechst High Intensity Objects (%)” value (U2OS [1]; [9]) was 9%, the “Population Membrane Permeable-Phenotype (%)” value (U2OS [1]; [9]) was 43% and the “Population Mitochondria Different-Phenotype (%)” value (U2OS [1]; [9]) was 24%. The “Population Mitotic Cells (%)” value (U2OS [1]; [9]) was 46%, the “Population Normal (%)” value (U2OS [1]; [9]) was 90% and the “Population Pyknosed Nuclei (%)” value (U2OS [1]; [9]) was 21%. For the same compound, the “Population Tubulin-Different-Phenotype (%)” value (U2OS [1]; [9]) was 41%, the “Total Cell Count” value (U2OS [1]; [9]) was 189 and the “Population Apoptotic (%)” value (U2OS [1]; [10]) was 58%. The “Population Fragmented Nuclei (%)” value (U2OS [1]; [10]) was 5%, the “Population Healthy Nuclei (%)” value (U2OS [1]; [10]) was 78% and the “Population Hoechst High Intensity Objects (%)” value (U2OS [1]; [10]) was 8%. The “Population Membrane Permeable-Phenotype (%)” value (U2OS [1]; [10]) was 6%, the “Population Mitochondria Different-Phenotype (%)” value (U2OS [1]; [10]) was 31% and the “Population Mitotic Cells (%)” value (U2OS [1]; [10]) was 41%. The “Population Normal (%)” value (U2OS [1]; [10]) was 91%, the “Population Pyknosed Nuclei (%)” value (U2OS [1]; [10]) was 16% and the “Population Tubulin-Different-Phenotype (%)” value (U2OS [1]; [10]) was 25%. For the same compound, the “Total Cell Count” value (U2OS [1]; [10]) was 59, the “Population Apoptotic (%)” value (U2OS [1]; [11]) was 53% and the “Population Fragmented Nuclei (%)” value (U2OS [1]; [11]) was 4%. For the same compound, the “Population Healthy Nuclei (%)” value (U2OS [1]; [11]) was 89%, the “Population Hoechst High Intensity Objects (%)” value (U2OS [1]; [11]) was 2% and the “Population Membrane Permeable-Phenotype (%)” value (U2OS [1]; [11]) was 5%. For the same compound, the “Population Mitochondria Different-Phenotype (%)” value (U2OS [1]; [11]) was 10%, the “Population Mitotic Cells (%)” value (U2OS [1]; [11]) was 46% and the “Population Normal (%)” value (U2OS [1]; [11]) was 97%. The “Population Tubulin-Different-Phenotype (%)” value (U2OS [1]; [11]) was 8%, the “Total Cell Count” value (U2OS [1]; [11]) was 304 and the “Population Apoptotic (%)” value (U2OS [1]; [12]) was 20%. For the same compound, the “Population Fragmented Nuclei (%)” value (U2OS [1]; [12]) was 1%, the “Population Healthy Nuclei (%)” value (U2OS [1]; [12]) was 93% and the “Population Hoechst High Intensity Objects (%)” value (U2OS [1]; [12]) was 8%. The “Population Membrane Permeable-Phenotype (%)” value (U2OS [1]; [12]) was 8%, the “Population Mitochondria Different-Phenotype (%)” value (U2OS [1]; [12]) was 12% and the “Population Mitotic Cells (%)” value (U2OS [1]; [12]) was 80%. For the same compound, the “Population Normal (%)” value (U2OS [1]; [12]) was 91%, the “Population Pyknosed Nuclei (%)” value (U2OS [1]; [12]) was 5% and the “Population Tubulin-Different-Phenotype (%)” value (U2OS [1]; [12]) was 19%. The “Total Cell Count” value (U2OS [1]; [12]) was 113, the “Population Apoptotic (%)” value (U2OS [1]; [13]) was 72% and the “Population Fragmented Nuclei (%)” value (U2OS [1]; [13]) was 13%. For the same compound, the “Population Healthy Nuclei (%)” value (U2OS [1]; [13]) was 67%, the “Population Hoechst High Intensity Objects (%)” value (U2OS [1]; [13]) was 6% and the “Population Membrane Permeable-Phenotype (%)” value (U2OS [1]; [13]) was 42%. For the same compound, the “Population Mitochondria Different-Phenotype (%)” value (U2OS [1]; [13]) was 18%, the “Population Mitotic Cells (%)” value (U2OS [1]; [13]) was 27% and the “Population Normal (%)” value (U2OS [1]; [13]) was 93%. The “Population Pyknosed Nuclei (%)” value (U2OS [1]; [13]) was 19%, the “Population Tubulin-Different-Phenotype (%)” value (U2OS [1]; [13]) was 38% and the “Total Cell Count” value (U2OS [1]; [13]) was 260. For the same compound, the “Population Apoptotic (%)” value (U2OS [1]; [14]) was 45%, the “Population Fragmented Nuclei (%)” value (U2OS [1]; [14]) was 4% and the “Population Healthy Nuclei (%)” value (U2OS [1]; [14]) was 85%. The “Population Hoechst High Intensity Objects (%)” value (U2OS [1]; [14]) was 3%, the “Population Membrane Permeable-Phenotype (%)” value (U2OS [1]; [14]) was 11% and the “Population Mitochondria Different-Phenotype (%)” value (U2OS [1]; [14]) was 14%. The “Population Mitotic Cells (%)” value (U2OS [1]; [14]) was 54%, the “Population Normal (%)” value (U2OS [1]; [14]) was 96% and the “Population Pyknosed Nuclei (%)” value (U2OS [1]; [14]) was 11%. The “Population Tubulin-Different-Phenotype (%)” value (U2OS [1]; [14]) was 22%, the “Total Cell Count” value (U2OS [1]; [14]) was 101 and the “Growth Rate” value (HEK-293T; [15]) was 1. For the same compound, the “Growth Rate” value (HEK-293T; 0 h, replicate number 2, timepoint 0 hours) was 0, the “Growth Rate” value (HEK-293T; [16]) was 0 and the “Growth Rate” value (HEK-293T; 12 h, replicate number 1, timepoint 12 hours) was 0. The “Growth Rate” value (HEK-293T; [17]) was 0, the “Growth Rate” value (HEK-293T; 18 h, replicate number 2, timepoint 18 hours) was 1 and the “Growth Rate” value (HEK-293T; [18]) was 0. For the same compound, the “Growth Rate” value (HEK-293T; 24 h, replicate number 2, timepoint 24 hours) was 1, the “Growth Rate” value (Fibroblast; [15]) was 0 and the “Growth Rate” value (Fibroblast; [16]) was 1. For the same compound, the “Growth Rate” value (Fibroblast; [17]) was 1, the “Growth Rate” value (Fibroblast; [18]) was 1 and the “Growth Rate” value (U2OS [2]; [15]) was 0. The “Growth Rate” value (U2OS [2]; 6 h, replicate number 2, timepoint 6 hours) was 1, the “Growth Rate” value (U2OS [2]; 12 h, replicate number 2, timepoint 12 hours) was 1 and the “Growth Rate” value (U2OS [2]; [17]) was 1. The “Growth Rate” value (U2OS [2]; [18]) was 1.
